In ChEMBL document CHEMBL2021893, “Synthesis, structure-activity relationship and in vitro anti-mycobacterial evaluation of 13-n-octylberberine derivatives” (2012):
In brackets after ≈: the same amount, converted by molar mass. Activity calls are given as the source filed them. No cut-off for these calls is given here.

Test system: Mycobacterium tuberculosis
Experiment: Antimycobacterial activity against drug-susceptible Mycobacterium tuberculosis H37Rv measured 24 hrs post dose by microplate alamar blue assay
Assay type: functional
Outline: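 Two-fold serial drug dilutions in 7H9 medium in 48-well plates, with H37Rv suspension added to give 4 × 10^-4 mg/mL bacteria per well. Plates were incubated at 37 °C, and alamar blue was added at an optimal time. The read was visual at 24 h after reagent addition. MIC was taken as the lowest concentration preventing the colour change.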

Row | Structure (SMILES) | MIC
1 | CCCCCCCCc1c2[n+](cc3c(O)c(OC)ccc13)CCc1cc(O)c(O)cc1-2.[Cl-] | 32 µg/mL
2 | CCCCCCCCc1c2[n+](cc3c(OC(=O)c4ccc(C)cc4)c(OC)ccc13)CCc1cc3c(cc1-2)OCO3.[Cl-] | 4 µg/mL
3 | CCCCCCCCc1c2[n+](cc3c(OC)c(OC)ccc13)CCc1cc(OC)c(OC)cc1-2.[Cl-] | 2 µg/mL
4 | CCc1c2[n+](cc3c(OC)c(OC)ccc13)CCc1cc3c(cc1-2)OCO3 | inactive
5 | CCCCCCCCc1c2[n+](cc3c(OCCCC)c(OC)ccc13)CCc1cc3c(cc1-2)OCO3.[Cl-] | 8 µg/mL
6 | CCCCCCCCc1c2[n+](cc3c(OC)c(OC)ccc13)CCc1cc(OCCCC)c(O)cc1-2.[Cl-] | 8 µg/mL
7 | NNC(=O)c1ccncc1 [ISONIAZID] | 0.0625 µg/mL (≈ 0.456 µM)
8 | CCCCCCCCc1c2[n+](cc3c(OC)c(OC)ccc13)CCc1cc(OCC)c(O)cc1-2.[Cl-] | 2 µg/mL
9 | CCCCc1c2[n+](cc3c(OC)c(OC)ccc13)CCc1cc3c(cc1-2)OCO3 | inactive
10 | CCCCCCCCc1c2[n+](cc3c(OCC)c(OC)ccc13)CCc1cc3c(cc1-2)OCO3.[Cl-] | 4 µg/mL
11 | COc1ccc2c(C)c3[n+](cc2c1OC)CCc1cc2c(cc1-3)OCO2 | inactive
12 | CCCCCCCCc1c2[n+](cc3c(OCc4ccccc4)c(OC)ccc13)CCc1cc(OCc3ccccc3)c(O)cc1-2.[Cl-] | 0.5 µg/mL
13 | CCCCCCCCc1c2[n+](cc3c(OC)c(OC)ccc13)CCc1cc(OCCC)c(O)cc1-2.[Cl-] | 4 µg/mL
14 | CCCCCCCCc1c2[n+](cc3c(OCCC)c(OC)ccc13)CCc1cc3c(cc1-2)OCO3.[Cl-] | 2 µg/mL
15 | CCCCCCCCc1c2[n+](cc3c(OCCC)c(OC)ccc13)CCc1cc(OCCC)c(O)cc1-2.[Cl-] | 4 µg/mL
16 | CCCCCCCCc1c2[n+](cc3c(OCC)c(OC)ccc13)CCc1cc(OCC)c(O)cc1-2.[Cl-] | 4 µg/mL
17 | CCCCCCCCc1c2[n+](cc3c(OCC)c(OC)ccc13)CCc1cc(OCC)c(OCC)cc1-2.[Cl-] | 0.125 µg/mL
18 | CCCCCCCCc1c2[n+](cc3c(OCc4ccccc4)c(OC)ccc13)CCc1cc(OCc3ccccc3)c(OCc3ccccc3)cc1-2.[Cl-] | 8 µg/mL
19 | CCCCCCCCc1c2[n+](cc3c(OC)c(OC)ccc13)CCc1cc(OC)c(O)cc1-2.[Cl-] | 2 µg/mL
20 | CCCCCCCCc1c2[n+](cc3c(OC)c(OC)ccc13)CCc1cc3c(cc1-2)OCCO3.[Cl-] | 2 µg/mL

Row | Structure (SMILES) | MIC
21 | CCCCCCCCc1c2[n+](cc3c(OC)c(OC)ccc13)CCc1cc(OCCCC)c(OCCCC)cc1-2.[Cl-] | 2 µg/mL
22 | CCCc1c2[n+](cc3c(OC)c(OC)ccc13)CCc1cc3c(cc1-2)OCO3 | inactive
23 | CCCCCCCCc1c2[n+](cc3c(OCc4ccccc4)c(OC)ccc13)CCc1cc3c(cc1-2)OCO3.[Cl-] | 4 µg/mL
24 | CCCCCc1c2[n+](cc3c(OC)c(OC)ccc13)CCc1cc3c(cc1-2)OCO3 | inactive
25 | COc1ccc2cc3[n+](cc2c1OC)CCc1cc2c(cc1-3)OCO2 | inactive
26 | CCCCCCCCc1c2[n+](cc3c(OS(=O)(=O)c4ccc(C(F)(F)F)cc4)c(OC)ccc13)CCc1cc3c(cc1-2)OCO3.[Cl-] | 16 µg/mL
27 | CCCCCCCCc1c2[n+](cc3c(OCCCC)c(OC)ccc13)CCc1cc(OCCCC)c(O)cc1-2.[Cl-] | 8 µg/mL
28 | CCCCCCCCc1c2[n+](cc3c(OC)c(OC)ccc13)CCc1cc(OCc3ccccc3)c(O)cc1-2.[Cl-] | 2 µg/mL
29 | CCCCCCCCc1c2[n+](cc3c(OC)c(OC)ccc13)CCc1cc3c(cc1-2)OCO3.[Cl-] | 2 µg/mL
30 | CCCCCCCCc1c2[n+](cc3c(OC)c(OC)ccc13)CCc1cc(OCCC)c(OCCC)cc1-2.[Cl-] | 2 µg/mL
31 | CCCCCCCc1c2[n+](cc3c(OC)c(OC)ccc13)CCc1cc3c(cc1-2)OCO3 | inactive
32 | CCCCCCCCc1c2[n+](cc3c(OC)c(OC)ccc13)CCc1cc(OCc3ccccc3)c(OCc3ccccc3)cc1-2.[Cl-] | 8 µg/mL
33 | CCCCCCCCc1c2[n+](cc3c(OC)c(OC)ccc13)CCc1cc(O)c(O)cc1-2.[Cl-] | 16 µg/mL
34 | CCCCCCCCc1c2[n+](cc3c(O)c(OC)ccc13)CCc1cc3c(cc1-2)OCO3.[Cl-] | 4 µg/mL
35 | CCCCCCCCc1c2[n+](cc3c(OC(=O)c4ccc(OC)cc4)c(OC)ccc13)CCc1cc3c(cc1-2)OCO3.[Cl-] | 4 µg/mL
36 | CCCCCCCCc1c2[n+](cc3c(OS(=O)(=O)c4ccc(C#N)cc4)c(OC)ccc13)CCc1cc3c(cc1-2)OCO3.[Cl-] | 8 µg/mL
37 | CCCCCCCCc1c2[n+](cc3c(OC)c(OC)ccc13)CCc1cc(OCC)c(OCC)cc1-2.[Cl-] | 0.5 µg/mL
38 | CO[C@H]1/C=C/O[C@@]2(C)Oc3c(C)c(O)c4c(O)c(c(/C=N/N5CCN(C)CC5)c(O)c4c3C2=O)NC(=O)/C(C)=C\C=C\[C@H](C)[C@H](O)[C@@H](C)[C@@H](O)[C@@H](C)[C@H](OC(C)=O)[C@@H]1C [RIFAMPIN] | 0.0625 µg/mL (≈ 0.0759 µM)
39 | CCCCCCc1c2[n+](cc3c(OC)c(OC)ccc13)CCc1cc3c(cc1-2)OCO3 | inactive
